Measurements from ChEMBL document CHEMBL4513216, “Probing the Open Global Health Chemical Diversity Library for Multistage-Active Starting Points for Next-Generation Antimalarials” (ACS Infect Dis, 2020).

Assay: Toxicity liver stage against HepG2, at 10uM
Assay type: cell-based
Parameters: test concentration 10 uM, cell line HepG2-A16-CD81EGFP
Conditions: human, HepG2-A16-CD81EGFP cells; read-out: INHIBITION
Procedure, shortened: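 Uninfected HepG2-A16-CD81EGFP cells, 3 × 10^3 per well, 1536-well, plated on prespotted compound at 10 μM final, parasite-free screening media added to match infected plates; puromycin 10 μM positive, DMSO 0.5% negative; run in parallel with 48 h PbLuc assay at 37 °C, 5% CO2; viability by CellTiter-Glo luminescence, normalized to controls.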

Row | SMILES | cytotoxicity at 10 µM
1 | O=C(NC[C@H]1OC[C@@H](NC2CCCCC2)[C@@H]1O)Nc1ccccc1 | -11.6%
2 | CC(C)(C)C(=O)N1C[C@@H](F)[C@@H](OCc2nc3ncccc3[nH]2)C1 | 2.97%
3 | COc1ccc(Cl)c(-c2noc3ncn(CCC(=O)O)c(=O)c23)c1 | 7.25%
4 | Cc1nnc(SCc2cc(=O)n3c4c(sc3n2)CCCC4)[nH]1 | -9.67%
5 | CCS(=O)(=O)Nc1ccc2c(c1)OCC(C)(C)C(=O)N2C | -17.2%
6 | COCCNC(=O)Cn1cc(OCc2ccc(F)cc2)c(=O)cc1C | -3.04%
7 | CSc1ncccc1C(=O)NCCC(O)c1cccs1 (stereo unspecified) | -4.68%
8 | O=C(Nc1cccnc1)c1ccc(-n2cncn2)nn1 | 4.48%
9 | CNC(=O)CS(=O)(=O)C1CCN(S(=O)(=O)c2ccccc2Cl)CC1 | 11.7%
10 | CN(C)CCN1C(=O)CCCC12CCCN(Cc1ccc[nH]1)C2 (stereo unspecified) | -10.1%
11 | Cc1noc(C)c1CN1CCCC2(CCN(C(=O)N3CCOCC3)C2)C1 (stereo unspecified) | 3.35%
12 | O=C(C1CCCO1)N1CCCn2c(nnc2Cn2cccc2)C1 (stereo unspecified) | 16.4%
13 | Cc1nnc([C@H]2C[C@H]3OCC[C@H]3N(S(=O)(=O)C3CC3)C2)o1 | -4.11%
14 | CCCc1ccc(N2CCN(Cc3nc4ccccc4n3C)CC2)cc1 | 7.06%
15 | O=C(c1ccno1)N1CCC2(CC1)C(=O)N(CC1CC1)c1ccccc12 | 7.85%
16 | CCCN(C(=O)CCS(=O)(=O)Cc1ccccc1)c1cccc(C)c1 | -2.67%
17 | CCc1ccc(NC(=O)c2n[nH]c(-n3cnnc3)n2)cc1 | 4.68%
18 | CCN1CCCC(O)(CNCc2ccccn2)C1 (stereo unspecified) | -5.69%
19 | c1ccc(-c2nn3c(CN4CCOCC4)nnc3s2)nc1 | 9.9%
20 | CC(=O)N1CCC1c1nc(-c2ccc(C)s2)no1 (stereo unspecified) | -1.78%
21 | Cn1cc(CN2CCCCC2c2ccc(-c3cnn(C)c3)nc2)cn1 (stereo unspecified) | 9.25%
22 | CN(C)C(=O)C1CN(c2ncccn2)CCN1C (stereo unspecified) | -0.419%
23 | Cc1nccc(N2CCN(C3CCOCC3)CC(C(=O)N(C)C)C2)n1 (stereo unspecified) | 2.12%

Row | SMILES | cytotoxicity at 10 µM
24 | Cc1ncc(CN2CCC(c3nc(O)cc(-c4ccsc4)n3)CC2)cn1 | -11.8%
25 | O=C(CC1CCN(CCc2ccccc2)CC1)NC1CCOCC1 | 3.31%
26 | CCCC(=O)N1CCCC(c2cc3cccnc3c(O)n2)C1 (stereo unspecified) | 7.53%
27 | O=C(CCN1CCc2ccccc21)N1CC(C(=O)N2CCOCC2)C1 | -26.7%
28 | O=C(Cc1ccsc1)N1CCC(c2noc(-c3cccnc3)n2)CC1 | -18.2%
29 | O=C(c1ccc(O)nc1)N1Cc2ccccc2OC2(CCOCC2)C1 | -44.2%
30 | CC(=O)N1CCC2(CC1)CC(NS(C)(=O)=O)c1ccccc1O2 (stereo unspecified) | 5.53%
31 | Cc1nc(C)c(CNC(=O)NC2CC(C)(C)OC2(C)C)s1 (stereo unspecified) | -0.864%
32 | CSc1ccc(C(=O)N(c2ccc(F)cn2)C2CCOCC2)o1 | -10.7%
33 | CC(=O)Nc1ccc(SCC(O)COCc2ccc3c(c2)OCO3)cc1 (stereo unspecified) | 3.56%
34 | O=C(CC1OCCc2ccccc21)NCCn1cccc1 (stereo unspecified) | 1.71%
35 | Cc1ocnc1CNC(=O)Nc1ccc(N2CCOC(C)C2)cc1 (stereo unspecified) | -2.8%
36 | Cc1cccc(C)c1CN1C(=O)CC2(CCSC2)C1=O (stereo unspecified) | 14.9%
37 | COc1c(C2CCCN2CCOc2ccccc2C#N)c(C)nn1C (stereo unspecified) | 2.59%
38 | CCS(=O)(=O)c1ccc(N2CCC(NC(=O)NC(C)CO)CC2)cc1 (stereo unspecified) | 13.9%
39 | CCOc1c(Cl)cccc1NS(=O)(=O)c1cc(C)c(C(=O)O)s1 | 2.13%
40 | CS(=O)(=O)Cc1ccc(C(=O)N2CCCC(n3cncn3)C2)o1 (stereo unspecified) | -9%
41 | CCOCCCC(=O)Nc1c(-c2ccc(F)cc2)ncn1C | -9.19%
42 | Cc1nc(C)n(CC2CN(CCc3ccccc3Cl)CCO2)n1 (stereo unspecified) | -0.431%
43 | COCCCN(Cc1ccncc1)C(=O)CSc1ccc(F)cc1 | 0.807%
44 | O=S(=O)(Cc1c(F)cccc1Cl)Cc1nnnn1C1CC1 | -5.19%
45 | CCC(=O)N1CCC(NC2CCSCC2)C1 (stereo unspecified) | 2.85%
46 | CN(C)C(CNC(=O)N(Cc1ccco1)C1CC1)c1cccs1 (stereo unspecified) | 3.06%

Row | SMILES | cytotoxicity at 10 µM
47 | Cc1occc1CNC(=O)Nc1ccc2nc(N3CCOCC3)oc2c1 | 9.5%
48 | COc1ccc(C2(NC(=O)C3CC(=O)N(C)C3)CCCC2)cc1 (stereo unspecified) | 14.7%
49 | Cn1cc(CNc2ccc(CCO)cc2)c(-c2ccncc2)n1 | 5.82%
50 | COCC(=O)Nc1cc(Br)cnc1OCC(F)(F)F | -5.6%
51 | CCN(C)CC1CCN(c2ncc(Br)cn2)C1 (stereo unspecified) | -2.55%
52 | CC(NCCCN1CCCN(C)CC1)C(C)(C)C (stereo unspecified) | 29.9%
53 | Cc1cc(F)cc(S(=O)(=O)Nc2ccn(CCCC#N)n2)c1 | 18%
54 | CCn1c(CN2CCOC(Cn3cccn3)C2)nc2c(F)cccc21 (stereo unspecified) | -3.43%
55 | CCc1noc(CN(C)CCC(=O)Nc2ccccc2C#N)n1 | 9.69%
56 | COc1ccc(S(=O)(=O)Cc2cc(C)on2)cc1 | 7.55%
57 | NC(=O)C1CCCN1Cc1ccccc1NC(=O)Cc1cccs1 (stereo unspecified) | 7.31%
58 | CC(C)C(C)NC(=O)CCN1C(=O)CCc2cc(F)ccc21 (stereo unspecified) | 8.91%
59 | COc1ccccc1CN(Cc1nc2c(cnn2C)c(=O)[nH]1)C1CC1 | 15%
60 | CC(C)(O)CNc1ccc(C#N)c(C(F)(F)F)c1 | 1.23%
61 | CCc1nc(C2CCCN2C(=O)CCCOc2cccc(F)c2)no1 (stereo unspecified) | 11.1%
62 | Cc1noc([C@H]2C[C@@H]3CCN(C(=O)c4cccn4C)C[C@H]3O2)n1 | -103%
63 | CN(Cc1nc(-c2ccccc2)no1)Cc1cnc(N2CCOCC2)s1 | -1.48%
64 | Cc1ccccc1N1CCN(C(=O)c2cnc(N(C)C)nc2C)C(C)C1 (stereo unspecified) | 15.3%
65 | N[C@H]1CN(C(=O)c2ccc(Cl)cc2F)C[C@@H]1C1CC1 | -44.3%
66 | CN(C)[C@H]1CCN(c2ccnc(C(=O)NCc3ccco3)c2)C1 | 4.12%
67 | COCC1CCN(C(=O)c2cn(Cc3cccc(C(F)(F)F)c3)nn2)C1 (stereo unspecified) | -0.695%
68 | c1cnn(CCC2CCCCN2Cc2cnc(C3CCCCC3)nc2)c1 (stereo unspecified) | 0.106%
69 | CC1CN(CCC(=O)NCCc2cccnc2)Cc2ccccc2O1 (stereo unspecified) | -3.34%

Row | SMILES | cytotoxicity at 10 µM
70 | CC(C)(O)CCc1cccc(C(=O)NCC2COCCO2)c1 (stereo unspecified) | -6.38%
71 | CCN(CCn1cccn1)Cc1nc(-c2cc(F)ccc2F)oc1C | -1.57%
72 | FC(F)(F)C1CN(Cc2cnc3c(-c4ccccc4)cnn3c2)CCO1 (stereo unspecified) | -2.34%
73 | CC(C(=O)N(C)Cc1noc(C2CCC2)n1)N1CCc2ccccc2C1 (stereo unspecified) | -79.1%
74 | COc1cccc(OC)c1OCCN1C(=O)CCNC1=O | -7.89%
75 | CC(C)c1nccn1Cc1cc(C(=O)NCC(C)n2ccnc2)n[nH]1 (stereo unspecified) | -0.419%
76 | N#Cc1ccc(Oc2cc(F)c(CN3CCCC3)c(F)c2)nc1 | -8.74%
77 | CNc1ncccc1C(=O)N1CCN(C)C2(CCN(C)CC2)C1 | 7.16%
78 | CNC(=O)[C@@H]1C[C@@H](NC(=O)c2cn(C)nc2C)CN1Cc1sccc1C | -5.58%
79 | CCSCCn1c(=O)n(Cc2ccc(F)cc2)c2ncc(C(=O)O)cc21 | -2.54%
80 | Cc1cc(C)n(CCCN(C)C(=O)CN2CC3(CCNCC3)OC2=O)n1 | 5.25%
81 | Cc1nc(O)cc(CCNc2nc(N(C)C)nc(C)c2C)n1 | -3.03%
82 | COc1ccc(F)c(CN2CCCC(c3cc(O)nc(C)n3)C2)c1 (stereo unspecified) | 7.3%
83 | CCc1nc(CNc2ccc(-c3nc(C4CC4)no3)cn2)no1 | -6.14%
84 | CN(C)C(=O)c1ccc(N2CCC3(CCC(=O)N(CCO)C3)CC2)nc1 | 3.8%
85 | CC(C)C(=O)N1CCC(c2nc3c([nH]2)CCCNC3=O)CC1 | 1.74%
86 | CCCC1(CO)CCCN(c2ncnc3c2c(C)nn3C)C1 (stereo unspecified) | 2.72%
87 | Cc1cccc(-c2nccn2C2CC(=O)N(C(C)C)C2)n1 (stereo unspecified) | 5.62%
88 | OC1(CNCc2noc(Cc3ccccc3)n2)CCCNC1 (stereo unspecified) | 5.19%
89 | CCc1cc(N(C)Cc2ncc[nH]2)nc(N2CCOCC2)n1 | -1.61%
90 | Cc1ccc(S(=O)(=O)NC2CC2)cc1C | -10.6%
91 | CC(C)N(Cc1ccccn1)Cc1nc2c(cnn2C)c(=O)[nH]1 | -6.42%
92 | Cc1nc(C)c(CC(=O)Nc2nnc(C(C)C)s2)c(=O)[nH]1 | -7.16%

Row | SMILES | cytotoxicity at 10 µM
93 | Cc1nc(CN2CCCC(N(C)CCc3ccncc3)C2)no1 (stereo unspecified) | -6.93%
94 | Cc1cc(CN2CCCC2c2noc(C)n2)no1 (stereo unspecified) | 2.48%
95 | Cc1ccc(N2CCCC(NCC(=O)NC3CCOCC3)C2)nn1 (stereo unspecified) | 3.08%
96 | COc1cccc(COCC(=O)N2CCCC(c3cc(C)[nH]n3)C2)c1 (stereo unspecified) | -6.81%
97 | O=C(c1cc(F)ccc1F)C1CCN(C(=O)c2cccnc2O)CC1 | -3.99%
98 | O=C(NCc1ccc(Cl)cc1)N1CCN(CC(O)C2CC2)CC1 (stereo unspecified) | 8.66%
99 | CNCC1CCC(c2cc(CN(C)C(=O)c3cnccn3)n(C)n2)CC1 (stereo unspecified) | -5.1%
100 | Cc1ccsc1CN1CCC2(CC1)CC(OCc1cccnc1)CO2 (stereo unspecified) | 3.45%
101 | COc1cc(N2CCC3(CC2)CC(N2CCN(C)CC2)CO3)ncn1 (stereo unspecified) | -9.11%
102 | c1ccc(CN2Cc3[nH]nc(COc4cccnc4)c3C2)nc1 | -109%
103 | COc1ccc(OC)c(CN(Cc2ccco2)Cc2[nH]cnc2C)c1 | -2.51%
104 | OCCN1CC2(CCN(CC3CC3)CC2)c2ccccc21 | 6.4%
105 | O=S(=O)(NC1CCC12CCN(CC1CC1)CC2)c1ccccc1 (stereo unspecified) | -7.82%
106 | Cc1noc(C)c1CN1CCc2ncnc(-c3cccnc3)c2CC1 | -97.9%
107 | Cn1ccnc1C(=O)N1CCC2(CCN2Cc2ccc(F)cc2)C1 (stereo unspecified) | -97%
108 | Cc1nn(C)c(N(C)C)c1CNCc1cccnc1-n1cncn1 | -0.313%
109 | COCCN(C)C[C@@H]1CCC[C@@H]2CN(c3ncccn3)C[C@@H]21 | 4.79%
110 | COCc1nn(CC2CC2)c2c1CN(Cc1ccco1)CC2 | 2.35%
111 | O=c1occ(CN2CCCCCC2)c(O)c1CN1CCCCCC1 | -8.1%
